The source of these data is ChEMBL document CHEMBL2021918, “Discovery of S-444823, a potent CB1/CB2 dual agonist as an antipruritic agent” (Bioorg Med Chem Lett, 2012).

Calls of active or inactive are those of the source. The calls are words filed in the database; no cut-off is given here.

For data set [1], the target named is T1, Cannabinoid receptor 1 (Homo sapiens, UniProt P21554). As to the kind of experiment: Displacement of [3H]CP55940 from human CB1 receptor membrane fractions. The method, boiled down: (§1)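 Membranes from confluent recombinant hCB1 or hCB2 cells: sonicated on ice in 20 mM Tris–HCl pH 7.4, 2 mM EDTA, 0.25 M sucrose with protease inhibitor; spun 3000 rpm 10 min, then supernatant 100,000 g 60 min at 4 °C; pellets stored at −80 °C. Radioligand [3H]-CP55940; its Kd per membrane set by Scatchard analysis.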
T1 sequence (P21554 whole entry): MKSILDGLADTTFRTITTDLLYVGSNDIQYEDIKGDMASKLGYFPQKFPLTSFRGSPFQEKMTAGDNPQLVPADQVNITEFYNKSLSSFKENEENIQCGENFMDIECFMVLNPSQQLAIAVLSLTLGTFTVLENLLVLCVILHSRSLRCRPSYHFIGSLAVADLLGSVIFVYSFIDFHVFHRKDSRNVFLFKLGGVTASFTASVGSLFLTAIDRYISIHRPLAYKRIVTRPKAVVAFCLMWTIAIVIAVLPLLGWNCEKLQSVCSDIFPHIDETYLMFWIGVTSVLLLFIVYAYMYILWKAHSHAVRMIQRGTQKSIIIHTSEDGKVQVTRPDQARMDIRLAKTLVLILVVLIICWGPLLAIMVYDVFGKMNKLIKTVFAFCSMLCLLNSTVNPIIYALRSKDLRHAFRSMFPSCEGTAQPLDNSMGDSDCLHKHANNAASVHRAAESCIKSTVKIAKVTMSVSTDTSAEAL

In data set [2] the target is T2, Cannabinoid receptor 2 (Homo sapiens, UniProt P34972). As to the kind of experiment: Agonist activity at human CB2 receptor expressed in CHO cells assessed as inhibition of forskolin-induced cAMP levels after 20 mins. The format is functional, cell-based. The essentials: (§2)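 hCB2-expressing CHO cells in 24-well plates, exposed to compounds 20 min at 37 °C in Hanks'/20 mM HEPES buffer with 0.1 mM IBMX, 0.2 mM Ro20-1724, 0.1% BSA; forskolin 4 µM then added for 45 min at 37 °C; cellular cAMP quantified by kit.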
T2 sequence (P34972 whole entry): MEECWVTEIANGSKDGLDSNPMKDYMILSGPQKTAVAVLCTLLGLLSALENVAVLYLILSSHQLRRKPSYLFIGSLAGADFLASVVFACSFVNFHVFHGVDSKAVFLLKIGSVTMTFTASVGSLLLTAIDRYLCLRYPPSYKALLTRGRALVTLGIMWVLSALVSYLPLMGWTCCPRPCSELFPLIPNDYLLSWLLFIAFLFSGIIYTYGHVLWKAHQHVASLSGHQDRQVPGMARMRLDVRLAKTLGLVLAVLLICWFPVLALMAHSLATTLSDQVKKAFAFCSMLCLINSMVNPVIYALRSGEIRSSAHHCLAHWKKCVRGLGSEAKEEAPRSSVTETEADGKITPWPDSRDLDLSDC

Data set [3] concerns the target T1, Cannabinoid receptor 1. In words: Agonist activity at human CB1 receptor expressed in CHO cells assessed as inhibition of forskolin-induced cAMP levels after 20 mins. It counts as functional, cell-based.
Data set [4] concerns the target T2, Cannabinoid receptor 2. As to the kind of experiment: Displacement of [3H]CP55940 from human CB2 receptor membrane fractions. The method, boiled down: as §1
In data set [5] the test system is Mus musculus. In words: Toxicity in mouse assessed as catalepsy at 0.1 to 1 mg/kg, iv measured at 15 mins post compound administration. The format is organism-based. Also on record: dose 0.1-1 mg/kg, route intravenous. To be noted: in vivo, 0.25 h. The method, boiled down:
(§3)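 ICR mice, n = 3 per dose, given compound iv in tail vein at 0.1 and 1.0 mg/kg, dissolved in MDAA and PEG solution. Behaviour observed 15 min post-dose and scored: 5 tonic convulsion, 4 catalepsy, 3 prone position/sedation, 2 crawling, 1 decreased locomotion, 0 normal.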

The subject of data set [6] is Mus musculus. As to the kind of experiment: Toxicity in mouse assessed as sedation at 0.1 to 1 mg/kg, iv measured at 15 mins post compound administration. The format is organism-based. Also on record: dose 0.1-1 mg/kg, route intravenous. To be noted: in vivo, 0.25 h. The method, boiled down: as §3
For data set [7], the target named is T2, Cannabinoid receptor 2. As to the kind of experiment: Partial agonist activity at human CB2 receptor expressed in CHO cells assessed as inhibition of forskolin-induced cAMP levels after 20 mins. It counts as functional, cell-based. The method, boiled down: as §2
For data set [8], the target named is T1, Cannabinoid receptor 1. As to the kind of experiment: Partial agonist activity at human CB1 receptor expressed in CHO cells assessed as inhibition of forskolin-induced cAMP levels after 20 mins. The format is functional, cell-based.
The species named for data set [9] is Mus musculus. As to the kind of experiment: Antipruritic activity against Crj:CD-1 ICR mouse assessed as inhibition of Compound 48/80-induced scratching behaviour at 1 % compound painted on shaven back 15 mins before challenge measured for 30 mins relative to control. It counts as functional.

Consider `O=C(N[C@@H](Cc1ccccc1)C(=O)O)c1cc2c(n(CC3CCCCC3)c1=O)CCCCCC2`, for which the Ki was determined as 738 nM in data set [1] and 33 nM in data set [4]. The figures for the IC50 in [2] and in [3] were 126 nM and 297 nM, respectively.

For `O=C(O)CCc1csc(NC(=O)c2cc3c(n(CC4CCCCC4)c2=O)CCCCCC3)n1`, the Activity result in data set [5] and in [6] was “Non-toxic” in each case.

In the case of `O=C(O)c1cnc(NC(=O)c2cc3c(n(CC4CCCCC4)c2=O)CCCCCC3)s1`, the Ki in data set [1] is more than 5000 nM; in data set [4], 885 nM. Besides, the IC50 is 800 nM in data set [2] and more than 2000 nM in data set [3].

Turning to `O=C(N[C@H](C(=O)O)C1CCCCC1)c1cc2c(n(CC3CCCCC3)c1=O)CCCCCC2`, the results for the Ki in [1] and in data set [4] were 3060 nM and 111 nM, respectively. Moreover, the IC50 was 51 nM in [2] and more than 2000 nM in data set [3].

Take `O=C(O)Cc1ccccc1NC(=O)c1cc2c(n(CC3CCCCC3)c1=O)CCCCCC2`: the Ki in data set [1] was 548 nM; in data set [4], 46 nM.

As to `O=C(O)Cc1ccc(NC(=O)c2cc3c(n(CC4CCCCC4)c2=O)CCCCCC3)cc1`, the Ki in data set [1] came out at 3990 nM; in data set [4] it was 74 nM. In addition, the figures for the IC50 in [2] and in data set [3] were 96 nM and more than 2000 nM, respectively.

In the case of `CC(C)[C@H](NC(=O)c1cc2c(n(CC3CCCCC3)c1=O)CCCCCC2)C(=O)O`, the Ki in data set [1] was 1880 nM; in data set [4], 116 nM.

On to `O=C(O)c1csc(NC(=O)c2cc3c(n(CC4CCCCC4)c2=O)CCCCCC3)n1`, for which the Ki in data set [1] and in [4] was more than 5000 nM throughout. In addition, the IC50 in data set [3] was more than 2000 nM.

`CC(C)(NC(=O)c1cc2c(n(CC3CCCCC3)c1=O)CCCCCC2)C(=O)O`: the Ki in data set [1] amounted to 1350 nM; in data set [4], 349 nM.

As to `O=C(O)c1ccc(NC(=O)c2cc3c(n(CC4CCCCC4)c2=O)CCCCCC3)cc1`, the results for the Ki in data set [1] and in [4] were 370 nM and 107 nM, respectively. Moreover, the IC50 in [2] came to 38 nM; in data set [3], 291 nM.

As for `O=C(O)Cc1cccc(NC(=O)c2cc3c(n(CC4CCCCC4)c2=O)CCCCCC3)c1`, the Ki amounted to 2880 nM in [1] and 120 nM in data set [4]. Besides, the IC50 in data set [2] was 180 nM; in [3], 997 nM.

Regarding `O=C(O)Cc1cnc(NC(=O)c2cc3c(n(CC4CCCCC4)c2=O)CCCCCC3)s1`, the results for the Ki in data set [1] and in [4] were 235 nM and 4.6 nM, respectively. Besides, the result in data set [7] and in data set [8] was Active. Also, the 50% inhibitory concentration (IC50) in data set [2] was 3.5 nM; in data set [3], 23 nM.

Consider `O=C(N[C@H](C(=O)O)c1ccccc1)c1cc2c(n(CC3CCCCC3)c1=O)CCCCCC2`, for which the outcome in data set [7] and in [8] was Active. The IC50 in data set [3] was more than 2000 nM. In addition, in [4], the affinity, expressed as Ki, was 1.2 nM.

As for `O=C(N[C@@H](C(=O)O)c1ccccc1)c1cc2c(n(CC3CCCCC3)c1=O)CCCCCC2`, the inhibitory constant (Ki) worked out at 69 nM in data set [1] and 3 nM in data set [4]. For the same compound, the result in data set [7] and in [8] was Active. The IC50 is 4.4 nM in data set [2] and more than 2000 nM in data set [3].

On to `O=C(O)Cc1csc(NC(=O)c2cc3c(n(CC4CCCCC4)c2=O)CCCCCC3)n1`, for which the Activity result in data set [5] and in data set [6] was “Non-toxic” in each case. In data set [9], the “inhibition (INH)” value was determined as 109%.

In the case of `O=C(O)c1ccccc1NC(=O)c1cc2c(n(CC3CCCCC3)c1=O)CCCCCC2`, the Ki in data set [1] was determined as 2530 nM; in data set [4], 181 nM. The half-inhibitory concentration (IC50) in data set [2] is 167 nM; in [3], 657 nM.

Turning to `O=C(O)c1cccc(NC(=O)c2cc3c(n(CC4CCCCC4)c2=O)CCCCCC3)c1`, the Ki in [1] amounted to 1560 nM; in [4] it was 614 nM. Besides, the results for the concentration for half-maximal inhibition (IC50) in data set [2] and in data set [3] were 268 nM and 611 nM, respectively.

Compound `O=C(O)c1ccc(CNC(=O)c2cc3c(n(CC4CCCCC4)c2=O)CCCCCC3)cc1` gave an inhibition constant Ki in [4] of 923 nM.
